This is an account of results in ChEMBL document CHEMBL4513216, “Probing the Open Global Health Chemical Diversity Library for Multistage-Active Starting Points for Next-Generation Antimalarials” (ACS Infect Dis, 2020).

The series in a line: Toxicity liver stage against HepG2, at 10uM. In kind it is cell-based. Further details: test concentration 10 uM, cell line HepG2-A16-CD81EGFP. Conditions: human, HepG2-A16-CD81EGFP cells; read-out: INHIBITION
The procedure, abridged:
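Uninfected HepG2-A16-CD81EGFP cells, 3 × 10^3 per well, 1536-well, plated on prespotted compound at 10 μM final, parasite-free screening media added to match infected plates; puromycin 10 μM positive, DMSO 0.5% negative; run in parallel with 48 h PbLuc assay at 37 °C, 5% CO2; viability by CellTiter-Glo luminescence, normalized to controls.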
In the case of `CS(=O)(=O)c1ccc(Cl)c(NC(=O)NCCC2=CCCCC2)c1`, the cytotoxicity at 10 µM stood at 0.0793%.
Then `O=C(c1cccnc1)N1CCN(c2ccc(-n3cccc3)nn2)CC1`, with -9.73%; and `Cc1cnc(N2CCOC3(CCCN(c4ncccn4)C3)C2)nc1` (centres undefined), with 9.19%; and `Cc1cccc(CN2CCC3(CCCN(Cc4cnn(C)c4)C3)C2=O)n1` (centres undefined), with 6.02%.
Take `O=C(c1ccsc1)N1CCc2c(CN3CCCC3)n[nH]c2C1`: the cytotoxicity at 10 µM amounted to 5.04%.
Take `CC1=N[C@@]2(CC[C@@H]3CN(C(=O)Nc4ccc(F)cc4)C[C@@H]32)C(=O)N1C`: the cytotoxicity at 10 µM stood at 8.1%.
The result for `Cc1occc1C(=O)N1CCC2(CC1)CC(c1cccnc1)C(=O)N2C` (centres undefined) reads -7.09%; that for `CC(C)NC(=O)N1CCN(S(=O)(=O)C2CC2)CC2(CC(=O)N(C)C2)C1` (centres undefined), 1.11%.
As for `COCC(=O)Nc1cnn(COc2ccc(F)cc2Cl)c1`, the cytotoxicity at 10 µM is -4.52%.
Then `COCCC(=O)N1CCC(c2nnc(-c3ccsc3)o2)CC1`, with 9.09%.
`Cc1ccnc(C2(C)CCCN2S(=O)(=O)c2c(C)noc2C)n1` (centres undefined): the cytotoxicity at 10 µM was 0.795%.
The result for `Cc1cc(C)n(-c2nc(C(=O)NCCS(=O)(=O)N3CCCCC3)cs2)n1` reads -10.3%; that for `CS(=O)(=O)N1CC(c2nc(N)ncc2-c2ccc(F)cc2)C1`, -3.49%; that for `Cc1cc(=O)[nH]c(=O)n1Cc1ncc(-c2ccccc2C(=O)O)s1`, 2.71%.
As to `COCCC(=O)N1CCC(c2ncncc2-c2ccnc(N)c2)C1` (centres undefined), the cytotoxicity at 10 µM was -2.68%.
As to `c1nc(C2CCCCO2)ncc1CN1CCOCC1` (centres undefined), the cytotoxicity at 10 µM was -8.45%.
The result for `CNC(=O)C1(CCCc2ccncc2)CCCN1` (centres undefined) reads -6.46%; that for `COc1c(C2CCCN2c2ncnc3ccsc23)c(C)nn1C` (centres undefined), 18.6%; that for `CC(=O)NC1(C(=O)N2CCC(Nc3cccnn3)CC2)CCCCC1`, -5.26%.
With `CCCc1n[nH]c(C2CN(Cc3ncc[nH]3)CCO2)n1` (centres undefined), the cytotoxicity at 10 µM stood at 4.69%.
On to `CC(C)(C)NC(=O)CNC(=O)c1cccnc1Oc1cccnc1`, for which the cytotoxicity at 10 µM came to 4.11%.
Then `Cc1nsc(NCCNS(=O)(=O)c2ccccc2)n1`, with -2.78%; and `CS(=O)(=O)CCC(=O)NC1CC(c2cccc(Cl)c2)C1` (centres undefined), with 1.36%; and `N#Cc1cccnc1NC1CCN(c2ccccc2OC(F)F)C1=O` (centres undefined), with 6.37%.
The result for `O=c1[nH]c2ccccc2c(=O)n1Cc1nnnn1C1CC1` reads -16.1%; that for `CC(C)NC(=O)CC(C)NC(=O)N(C)Cc1cc(Cl)cn1C` (centres undefined), -0.414%.
Then `CC(C)=CCS(=O)(=O)Cc1nc(C(C)C)no1`, with 10.8%.
Regarding `COC(=O)NCc1ccc(NC(=O)CC2=CCCCC2)cc1`, the cytotoxicity at 10 µM came out at 2.97%.
In the case of `CSc1nc(C2CC2)nc(C)c1C(=O)NCc1ncc(C)o1`, the cytotoxicity at 10 µM is -3.71%.
Then `O=C(NCCN1CCOCC1)N(Cc1ccoc1)C1CCCCC1`, with -0.315%; and `Cc1ccsc1C(=O)Nc1cc(Br)c(=O)n(C)c1`, with -15.1%.
As to `CSc1[nH]c(=O)c(C(=O)N2CCCC2C2CCCC2)cc1C#N` (centres undefined), the cytotoxicity at 10 µM was 5.58%.
On to `Cc1cc(CNC2(c3ccccc3)CCCCC2)on1`, for which the cytotoxicity at 10 µM was 0.643%.
Consider `Cc1ccc(SC2CCCC2)c(C(=O)NCc2n[nH]c(=O)[nH]2)c1`, for which the cytotoxicity at 10 µM is -38.4%.
The result for `CC(NCC(=O)NCC(=O)Nc1ccc(F)cc1)c1cccs1` (centres undefined) reads 6.02%.
The result for `CCN(c1ccc(C(=O)NCc2ccnc(C)n2)cc1)C(C)C` reads -8.78%.
Then `CCOc1ncccc1CNC(=O)N1CCCC1c1cc(C)no1` (centres undefined), with 23.7%; and `COc1ccc(CC(=O)N2CCCCC2Cn2cccn2)cc1OC` (centres undefined), with -12.4%.
On to `Cc1cc2ccccc2n1CCC(=O)NCCS(C)(=O)=O`, for which the cytotoxicity at 10 µM was -5.79%.
Then `Cc1ccc([C@@H]2CN(S(=O)(=O)c3ccccc3)C[C@H]2N(C)C)cc1`, with -4.44%; and `Cc1cc(C(F)(F)F)cc(N2C[C@@H](CN(C)CCO)[C@@H](CO)C2)n1`, with -14.4%; and `Cc1nc(CC(=O)N2CCCN(c3ccc(F)cc3)CC2)cs1`, with 3.35%.
For `CCc1ncc(-c2cn(CCSc3ncn[nH]3)nn2)cn1`, the cytotoxicity at 10 µM is 1.41%.
The result for `CS(=O)(=O)c1ncc(CN2CCCC(C(N)=O)C2)n1CC1CCCCC1` (centres undefined) reads -2.35%.
Then `CCc1ncc(CN2CCCC3(CCC(=O)N(CCC(C)C)C3)C2)cn1` (centres undefined), with -7.66%; and `CC(C)OC(=O)N1CCCC2(CCC(=O)N(CCc3c[nH]cn3)C2)C1` (centres undefined), with -3.73%; and `CC(C)(C)n1cc(C2=CCN(CCN3CCCCCC3)CC2)cn1`, with -0.481%.
The result for `Cc1cc(C)nc(N(C)CCN(C)C2CCCC2)n1` reads -5.88%; that for `Cc1ccncc1-n1cc(CCO)cn1`, -2.51%; that for `CO[C@H]1CNC[C@@H]1NC(=O)CCc1nc(-c2ccccc2)no1`, -1.13%.
Turning to `Cc1cccc(-n2nc(CC(C)C)nc2CS(C)(=O)=O)c1`, the cytotoxicity at 10 µM stood at 1.81%.
`CN(Cc1noc2c1CCCC2)C(=O)CN1C(=O)CSc2ccccc21`: the cytotoxicity at 10 µM is -40.5%.
Then `CN(CCN1CCCCCC1)Cc1cnc(N)nc1`, with 0.993%; and `Cc1cc(N2CCC(C(=O)O)(n3ccc(C(C)(C)C)n3)CC2)nc(N)n1`, with -5.6%; and `Cc1csc(CN(C)c2cc(C)nc3c(C)c(C)nn23)n1`, with -2.96%.
The result for `CCn1c(C2CCCN(Cc3cccc4cnccc34)C2)nn(C)c1=O` (centres undefined) reads -6.29%.
In the case of `COc1ccc(Cl)cc1C(=O)N1C[C@@H](NC(=O)N(C)C)[C@H](C(C)C)C1`, the cytotoxicity at 10 µM is -1.41%.
With `COc1ccc(OCC(C)NS(C)(=O)=O)cc1` (centres undefined), the cytotoxicity at 10 µM was 16.6%.
For the molecule `CCc1cc(N2CCSCC2)n2nc(C)c(C)c2n1`, the cytotoxicity at 10 µM was -0.854%.
The result for `O=C(Cc1cccc(Cl)c1)N[C@@H]1CCNC[C@H]1O` reads 2.28%.
As for `CCOc1ccc2cc(C(=O)N3CCn4c(CC)nnc4C3)[nH]c2c1`, the cytotoxicity at 10 µM was -4.77%.
The result for `COC(=O)c1ccc(N2CCN(CCS(C)(=O)=O)C(C)C2)cc1` (centres undefined) reads -5.57%; that for `O=C(CN1CCCCC1Cn1cncn1)NCCOc1ccccc1` (centres undefined), -3.54%.
With `CCNc1cc2c(nn1)CCN(C(=O)CCc1c(C)noc1Cl)C2`, the cytotoxicity at 10 µM is -3.25%.
Regarding `COCCNC(=O)CN1CCN(c2nc(C)cs2)CC1`, the cytotoxicity at 10 µM is -13.2%.
The result for `Cc1ccc(NC(=O)C2CSCN2C(=O)c2cccnc2)c(C)c1` (centres undefined) reads -1.9%.
The result for `O=C1C(NCc2nnc3n2CCCC3)CCN1c1ccccc1Cl` (centres undefined) reads -7.42%.
Then `O=C(CCCc1ccccn1)N1CCCC1c1noc(C2CC2)n1` (centres undefined), with -4.47%; and `CC(NC(N)=O)C(=O)N(C)CCCc1cc(-c2ccccc2)no1` (centres undefined), with -1.86%; and `O=C(c1ccc(O)cc1)N1CCN(C(=O)c2ccc3c(c2)COC3)CC1`, with -9.75%.
For `COc1cccc(OCC(=O)NS(=O)(=O)c2ccc(C)s2)c1`, the cytotoxicity at 10 µM was -5.87%.
Take `COC(=O)N1CCCC(C(=O)NCc2cc3cccc(OC)c3o2)C1` (centres undefined): the cytotoxicity at 10 µM is -7.72%.
Then `COc1ccc2cc(C(=O)N3CCCCC3Cn3cccn3)[nH]c2c1` (centres undefined), with -9.32%.
Then `CNC(=O)[C@@H](c1ccccc1F)N1CCC[C@H]1C(=O)NC1CC1`, with -5.84%; and `Cc1oncc1C(=O)N[C@@H]1CN(Cc2ccco2)C[C@@H]2CCCO[C@@H]21`, with -109%.
Then `Cn1cc(CN2CCC(F)(F)C3(CCN(c4ccccn4)C3)C2)cn1` (centres undefined), with -0.434%.
On to `Cc1ccc(C(=O)N2C[C@@H]3[C@@H](C2)OCC(=O)N3Cc2cccnc2)o1`, for which the cytotoxicity at 10 µM amounted to 3.8%.
The result for `CN(C)CCOCc1nnc2n1CCN(Cc1ccoc1)CC2` reads -10.7%.
Then `CCS(=O)(=O)N1CCC2(CC1)CC(Oc1ccccn1)CO2` (centres undefined), with -1.58%.
The result for `O=C(CC1CC1)N1CCN(Cc2cccnc2)c2ncccc2C1` reads 5.15%.
On to `CC(C)N1CC[C@H]2[C@H](C[C@@H](Cn3cncn3)N2c2nccs2)C1`, for which the cytotoxicity at 10 µM was determined as 4.68%.
The result for `CC(=O)N1CC[C@H]2[C@H](C[C@@H](CN3CCCC3)N2c2nccs2)C1` reads 1.84%.
The result for `CN1CCn2c(-c3cnn(C)c3)cnc2C12CCN(CC1CC1)CC2` reads 7.55%; that for `O=C(Cc1ccccc1)N1C[C@@H]2OCCN(CC3CCCO3)[C@@H]2C1` (some centres undefined), -3.09%; that for `O=S(=O)(C1CC1)N1C[C@H]2CCC[C@@]2(COc2ccccn2)C1`, -3.47%.
Then `C[C@@H]1CN(C2CCOC2)C[C@]12CCN(Cc1cccnc1)C2=O` (some centres undefined), with -106%; and `O=C(N1CCOCC1)[C@@]12CCO[C@@H]1CCN(C1CCCCC1)C2`, with 2.14%.
On to `COCC(=O)NC[C@]12COC[C@H]1CN(Cc1ccc3c(c1)OCO3)C2`, for which the cytotoxicity at 10 µM was -112%.
Consider `c1cncc(C2COC3(CCN(Cc4cccs4)CC3)C2)c1` (centres undefined), for which the cytotoxicity at 10 µM was -0.697%.
Then `CCN1CCO[C@@H]2CN(C(=O)COC3CCCC3)C[C@@H]2C1`, with 4.32%.
The result for `NC(=O)C1Cn2ccnc2C2(CCN(C(=O)NC3CCCC3)CC2)O1` (centres undefined) reads -104%.
For `c1ccc(CO[C@@H]2CN(Cc3cccnc3)[C@@H]3COC[C@@H]32)nc1`, the cytotoxicity at 10 µM is -98.7%.
The result for `COC(=O)Cn1c(=O)[nH]c2cn(-c3ccc(Cl)cc3)c(=O)n21` reads 23.7%; that for `O=C(Cc1cccnc1)N1C[C@@H]2CC[C@H]1CN(Cc1ccc(F)cc1)C2`, 4.54%.
